Bioassay records from PubChem BioAssay.
Most compounds without a hit are left out; they make up all but 3.1% or so of the library.
MBD2 inh – inhibitors of MBD2 binding to methylated DNA, primary screen, biochemical, TR-FRET, DNA-binding domain, human | Methyl-CpG-binding domain protein 2 (Homo sapiens), Q9UBB5 | inhibition, % at 4.4 µM | 370,000 tested, 0.31% active | MBD2 binding to methylated oligonucleotide; in the data active means inhibition above about 13%
ABHD5-PLIN5 inh – ABHD5-PLIN5 interaction inhibitors, primary screen, cell lysate, split luciferase complementation, luminescence; Split G. princeps luciferase complementation, 4 h; AID 602281, 2012; 360,000 tested, 0.78% active; inhibition, % at 4 µM;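 active means inhibition above the mean inhibition across every tested compound plus 3 SD, cut at about 22% in these data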;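 further: 0% = DMSO only wells and the 100% control is not disclosed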
RBBP9 inhibitor – human RBBP9 inhibitors, primary screen, biochemical, fluorescence polarization, FP-Rh probe, HTS | Serine hydrolase RBBP9 (Homo sapiens), O75884 | recombinant RBBP9 | inhibition, % at 7.94 µM | 220,000 tested, 0.2% active | AID 1515, 2009;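 active means inhibition above the campaign mean of all tested compounds plus 3 SD, cut at about 14% in these data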;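 further: plate controls were DMSO wells with RBBP9 for no effect and wells lacking RBBP9 protein for full effect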
Target sequence (O75884 whole entry, looked up): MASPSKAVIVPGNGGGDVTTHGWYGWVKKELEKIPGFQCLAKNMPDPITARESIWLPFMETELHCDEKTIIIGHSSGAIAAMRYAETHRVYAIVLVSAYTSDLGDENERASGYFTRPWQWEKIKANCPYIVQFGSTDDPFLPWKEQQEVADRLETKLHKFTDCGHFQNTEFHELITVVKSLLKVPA
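Test system: recombinant human RBBP9. Quantity: 2.5 µM RBBP9 dispensing solution, before mixing. Detection: FP readout at 525/598 nm. Reagent: Serine-hydrolase probe FP-Rh, 375 nM pre-mixing. Measure: % inhibition. Control set: DMSO-treated enzyme wells and wells lacking RBBP9. Buffer or medium: Tris-NaCl-Pluronic buffer, pH 8.0. Times: preincubation 30 min plus labeling 45 min at 25 °C.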
UHRF1 binding – UHRF1 methylated DNA binding inhibitors, primary screen, counter-screen for MBD2 inhibitor project, biochemical, TR-FRET, human UHRF1, single concentration. E3 ubiquitin-protein ligase UHRF1 (Homo sapiens), Q96T88. UHRF1 binding to methylated oligo. inhibition, % at 4.4 µM. 370,000 tested, 0.75% active. AID 687016, 2013; in the data active means inhibition above about 21%;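 further: UHRF1 SRA domain binding a hemimethylated CpG hairpin DNA probe; 0% = median of test compound wells and 100% = reference inhibitor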
LEDGF integ inh – blockers of LEDGF/p75-dependent integrase strand transfer – biochemical, TR-FRET, high throughput, primary screen. inhibition, % at 3.7 µM. 370,000 tested, 0.64% active. HIV-1 integrase (with human LEDGF/p75). TR-FRET IN-LEDGF/p75 DNA integration, Eu/Cy5;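 active means inhibition above the screen-wide mean plus 3 SD, cut at about 13% in these data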;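 further: signal is the Cy5 over europium emission ratio at 671 and 618 nm; 0% = plate median of compound wells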
PRMT1 inh – PRMT1 methyltransferase inhibitors, primary screen, biochemical, fluorescence polarization; 370,000 tested, 1.3% active; Protein arginine N-methyltransferase 1 (Homo sapiens), Q99873; AID 652257, 2013; inhibition, % at 2.79 µM; recombinant PRMT1, activity-based probe fluorescence polarization;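 active means inhibition above about 21% made by adding two undisclosed values, limit read from the data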
Target sequence (Q99873 whole entry, looked up): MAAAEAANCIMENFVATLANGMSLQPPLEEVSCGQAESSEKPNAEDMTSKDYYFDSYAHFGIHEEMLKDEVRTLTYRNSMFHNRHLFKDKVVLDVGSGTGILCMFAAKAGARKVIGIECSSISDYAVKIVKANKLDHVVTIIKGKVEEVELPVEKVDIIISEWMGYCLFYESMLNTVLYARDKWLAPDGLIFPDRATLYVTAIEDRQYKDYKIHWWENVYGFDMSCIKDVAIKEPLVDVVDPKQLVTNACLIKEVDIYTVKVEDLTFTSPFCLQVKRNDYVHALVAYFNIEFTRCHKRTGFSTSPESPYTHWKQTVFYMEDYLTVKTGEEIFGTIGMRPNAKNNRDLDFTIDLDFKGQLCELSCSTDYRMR
ABHD5 PLIN5 conf – ABHD5-PLIN5 interaction inhibitors, confirmation, biochemical, luminescence; shares compounds with ABHD5-PLIN5 inh; inhibition, % at 4 µM; 2,200 tested, 67% active; AID 651612, 2012; in the data active means inhibition above about 23%;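 further: 0% = DMSO vehicle wells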
HNF4 split-luc – HNF4 dimerization inhibitors, counter-screen for ABHD5-PLIN5 interaction inhibitor project, biochemical, split-luciferase complementation, luminescence | 2,200 tested, 77% active | AID 651674, 2012 | inhibition, % at 4 µM | shares compounds with ABHD5-PLIN5 inh;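 active means mean inhibition across replicate wells exceeding the computed hit threshold, cut at about 13% in these data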;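 further: light from luciferase halves that rejoin when HNF4 fusion proteins dimerize; 0% = DMSO only wells and the 100% control is not given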
* marks the source's active call; other numbers are inactive results; x = no result given; ! = repeats disagree.

SMILES	MBD2 inh	ABHD5-PLIN5 inh	RBBP9 inhibitor	UHRF1 binding	LEDGF integ inh	PRMT1 inh	ABHD5 PLIN5 conf	HNF4 split-luc
CN(c1ccc(NC(=O)Cc2cn(C)c3ccccc23)cc1)c1ccccn1	1.7	x	x	0.4	-3.5	10.1	x	x
C=C1C(=O)[C@]23C[C@H]1CC[C@H]2[C@]1(C)[C@@H](OC(C)=O)CC[C@@](C)(C(=O)O)[C@H]1C[C@@H]3O	3.9	52.2*	x	-1.2	2.0	9.2	52.8*	105.1*
O=C1CCC2(CCC(c3ccccc3)CC2)N1CC[C@@H](O)c1ccccc1 (some centres not stated)	-6.2	x	x	-2.4	0.4	-1.3	x	x
Cc1ccccc1CN1CCCCC(NC(=O)c2ccc(-c3ccccc3)cc2)C1=O (configuration not stated)	-0.3	x	x	-0.4	5.8	-10.8	x	x
CCc1nc2sc3ccccc3c(=O)c2c(=O)n1Cc1ccco1	-0.6	23.6*	-12.5	6.2	7.6	21.2*	35.8*	49.7*
O=c1c(C(c2ccc(Br)cc2)c2c(O)nc3n(c2=O)CCCS3)c(O)nc2n1CCCS2	1.8	-2.7	-11.9	1.9	-1.7	9.6	x	x
Cc1nc([N+](=O)[O-])c(Br)n1CC(=O)c1ccc(Cl)cc1	9.6	26.6*	-4.3	4.9	-1.7	7.2	31.1*	25.6*
O=C(NCc1cccnc1)/C(=C\c1ccc(-c2ccc(Br)cc2)o1)S(=O)(=O)c1ccccc1	-1.4	73.3*	-10.3	1.1	-1.0	8.5	92.8*	82.7*
O=C(/C=C/c1ccc(O)c(O)c1)c1ccc(S(=O)(=O)N2CCCCCC2)cc1	-0.9	32.0*	-21.8	7.3	6.4	3.4	69.6*	67.5*
CCN1CCN(CCNC(=O)c2ccc3c(c2)N(Cc2ccc(F)cc2)C(=O)/C(=C/c2ccccc2)S3)CC1	3.8	23.6*	-8.1	-1.8	-0.8	-4.9	17.0	3.9
O=c1[nH][nH]c(C(F)(F)F)c1C=Nc1ccccc1	0.6	3.8	0.6	-0.8	4.7	2.0	x	x
O=C(c1ccc2c(c1)OCO2)N1CCC(Oc2cccnc2)CC1	1.4	x	x	0.6	-3.7	5.2	x	x
Cc1cccc2cc(/C=C/C(=O)c3ccco3)c(Cl)nc12	-0.2	42.2*	-1.6	2.8	1.4	6.3	72.9*	62.8*
CCOC(=O)c1ccc(NC(=O)CSc2nc3c(c(=O)n2CC)SC(C)C3)cc1 (configuration not stated)	-0.8	81.3*	0.2	-1.2	2.2	-1.4	4.1	8.4
O=C(Nc1ccc2nc3n(c(=O)c2c1)CCCCC3)c1c(F)ccc([N+](=O)[O-])c1F	2.9	36.0*	x	-2.2	16.7*	0.7	60.9*	56.1*
N#Cc1c(Nc2ccccc2Cl)s[nH]c1=O	-2.5	25.3*	-2.7	-1.0	1.8	22.9*	44.0*	103.3*
CC1CN(C2=CC(=O)CCC2)CC(C)O1 (configuration not stated)	-1.6	30.9*	-4.1	-1.8	-3.5	5.3	-4.2	13.0*
COc1cc(/C=C/C(=O)c2ccc3c(c2)OCCO3)cc(Br)c1OCC(=O)N(C)C	1.5	39.8*	x	-2.5	-0.4	-0.3	73.6*	72.8*
Cc1ccc(-n2c(N)c(C(=O)N3CCCCC3)sc2=S)cc1	7.1	0.1	-8.7	1.3	0.8	4.7	x	x
COC(=O)N1CCc2c(sc(NC(=O)C3COc4ccccc4O3)c2C(N)=O)C1 (configuration not stated)	-2.7	39.9*	x	-1.2	0.9	4.2	1.1	7.5
O=C(C=C=Nc1ccccc1)C(=O)N=C=Cc1ccccc1	-1.8	72.6*	-2.5	-0.2	3.2	5.4	96.2*	98.8*
Cc1noc(C)c1C(=O)OC(C)C(=O)Nc1ccc([N+](=O)[O-])cc1C(F)(F)F (configuration not stated)	-0.1	3.4	x	2.7	-4.0	4.0	x	x
COc1ccc2nc3ccccc3nc2c1N	-28.5	37.9*	3.1	-8.2	3.4	13.0	-0.2	10.4
Cc1c(CN2CCC(CO)(Cc3cccc(C(F)(F)F)c3)CC2)c2ccccc2n1C	2.3	27.7*	5.7	0.9	1.1	1.0	19.2	6.7
COc1ccc(OCC(=O)Nc2ccc3c(c2)nc(CCN2CCC(C)CC2)n3C)cc1	-1.3	9.5	x	4.4	1.4	-3.5	x	x
SMILES	MBD2 inh	ABHD5-PLIN5 inh	RBBP9 inhibitor	UHRF1 binding	LEDGF integ inh	PRMT1 inh	ABHD5 PLIN5 conf	HNF4 split-luc
COC(=O)c1cc(NC(=O)NC2CCCCN(Cc3ccc(Cl)cc3)C2=O)cc(C(=O)OC)c1 (configuration not stated)	-2.9	x	x	-1.1	7.2	-8.3	x	x
COC(=O)[C@]12C[C@H](CC(=O)NCc3ccc(C)o3)C(=O)N(Cc3ccc4c(c3)OCO4)C1=C[C@H](C(C)(C)C)O[C@@H]2C	-1.2	x	x	-0.3	5.2	1.9	x	x
O=C(c1ccc(Cl)cc1)N1CCC(Oc2cccnc2)CC1	4.3	x	x	5.0	-1.1	-3.5	x	x
O=C(Nc1ccccc1)c1ccc(S(=O)(=O)NCc2ccco2)cc1	-1.5	-9.9	-7.8	5.9	1.5	1.1	x	x
O=C1c2cccc3cccc(c23)C(=O)N1CC1CCN(CC(O)COc2ccc3ccccc3c2)CC1 (configuration not stated)	0.8	26.3*	x	0.3	-3.9	5.5	10.0	0.6
N#C/C(=C(/O)CCl)c1nnc2n1CCCCC2	1.6	0.9	-2.8	3.3	-4.0	5.5	x	x
CN1C/C(=C/c2cccnc2)C(=O)/C(=C/c2cccnc2)C1	-2.7	65.9*	-3.2	1.2	-1.0	-1.7	99.8*	91.6*
Cc1ccc(Nc2c(-c3ccc(C)o3)nc3ncccn23)cc1	-3.1	2.6	11.0	-3.2	-2.1	11.3	x	x
